Test results taken from ChEMBL document CHEMBL3745639, “Structure-activity relationships for lipoprotein lipase agonists that lower plasma triglycerides in vivo” (Eur J Med Chem, 2015).
Calls of active or inactive are those of the source. No rule for the calls is given here.

How the values were obtained:
[1] = Apparent permeability across apical to basolateral side in human Caco2 cells at 10 uM after 15 to 60 mins; assay type: ADME, cell-based; settings: Caco-2
Method in brief: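 Caco-2 monolayers washed with pre-warmed HBSS, then donor solution applied. Transport run with apical pH 6.5 and basolateral pH 7.4. Monolayer integrity checked by TEER and by mannitol permeability. Papp derived from transport rates.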

[2] = Efflux ratio of apparent permeability from basolateral to apical over apical to basolateral side in human Caco2 cells at 10 uM after 15 to 60 mins; assay type: ADME, cell-based; settings: Caco-2
[3] = target: T1, Lipoprotein lipase (Bos taurus) (UniProt P11151); test: Induction of bovine LPL stabilization using intralipid as substrate at 12.5 uM preincubated for 10 mins with human recombinant ANGPTL4 followed by substrate addition measured after 45 mins relative to control
T1 sequence (whole entry): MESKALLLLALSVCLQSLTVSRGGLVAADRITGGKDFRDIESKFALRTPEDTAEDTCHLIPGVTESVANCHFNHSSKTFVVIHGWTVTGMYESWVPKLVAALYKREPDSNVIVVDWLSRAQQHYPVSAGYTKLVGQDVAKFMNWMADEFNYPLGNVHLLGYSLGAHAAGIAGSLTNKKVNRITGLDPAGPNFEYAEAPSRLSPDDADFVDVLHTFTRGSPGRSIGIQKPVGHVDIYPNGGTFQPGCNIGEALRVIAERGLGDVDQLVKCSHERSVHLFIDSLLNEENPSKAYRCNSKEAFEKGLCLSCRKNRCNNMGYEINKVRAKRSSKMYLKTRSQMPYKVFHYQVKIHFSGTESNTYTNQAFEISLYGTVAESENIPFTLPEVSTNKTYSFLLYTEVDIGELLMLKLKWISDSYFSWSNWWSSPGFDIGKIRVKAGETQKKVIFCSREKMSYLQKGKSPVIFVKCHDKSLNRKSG
Method in brief: (§1)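 Compound in DMSO in buffer (50 mM potassium phosphate pH 7.4, 0.15 M NaCl, 0.01% Triton X-100), with human ANGPTL4 N-terminal fragment (aa 26-184, 75 nM final) and bovine LPL (15 nM final). Preincubated 10 min at 25 °C with shaking. Stopped after 45 min with 2.5% Triton X-100, and NEFA measured enzymatically. Activity normalised between DMSO+LPL+ANGPTL4 (0%) and DMSO+LPL (100%).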

[4] = Kinetic aqueous solubility of the compound in PBS at pH 1.2 after 2 hrs by LC-Ms analysis; assay type: physicochemical; settings: read-out: Kinetic_solubility
Method in brief: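 Kinetic solubility from a 10 mM DMSO stock diluted 1:100 (1% DMSO, maximum detectable 0.1 mM) into PBS pH 7.4 or HCl-adjusted PBS at about pH 1.2. Incubated at 37 °C for 2 h in sealed glass vials, centrifuged at 10000 x g, 37 °C, 20 min, then LC-MS/MS.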

[5] = Stability of the compound in human plasma after 4 hrs at 37 degC by mass spectrometric analysis; assay type: ADME, cell-free; settings: read-out: Stability
Method in brief: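 Plasma test solution (pooled human plasma, typically 10 μM compound) held at 37 °C for 4 h, matching the dialysis time. A reference sample was frozen immediately. Proteins precipitated with methanol containing warfarin, then LC-MS/MS. Stability expressed on a relative basis.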

[6] = Half life in human liver microsomes at 1 uM; assay type: ADME
Method in brief: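 Pooled liver microsomes (0.5 mg/ml) with compound at 1 μM in 0.1 M phosphate buffer pH 7.4. Reaction started with NADPH 1 mM. Sampled at 0, 5, 15 and 40 min in duplicate, quenched with acetonitrile containing warfarin, then LC-MS/MS.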

[7] = Intrinsic clearance in human hepatocytes assessed per 10^6 cells at 1 uM after 10 to 60 mins by LC-MS/MS analysis in presence of NADPH; assay type: ADME, cell-based, Hepatocyte; settings: read-out: CLH
Method in brief: (§2)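 Freshly isolated human hepatocytes (0.5 x 10⁶ cells/ml) in Williams medium E with compound at 1 μM. Reaction started by adding cells. Sampled at 0, 10, 30 and 60 min in duplicate, quenched with acetonitrile containing warfarin, then LC-MS/MS.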

[8] = target: T2, Lipoprotein lipase (Bos taurus, UniProt P11151); test: Induction of bovine LPL stabilization using intralipid as substrate preincubated for 10 mins with human recombinant ANGPTL4 followed by substrate addition measured after 45 mins relative to control; method in brief: as §1
T2 sequence (P11151 whole entry): T1 sequence (whole entry)

[9] = target: T1, Lipoprotein lipase (Bos taurus); test: Induction of bovine LPL stabilization using intralipid as substrate at 6.25 uM preincubated for 10 mins with human recombinant ANGPTL4 followed by substrate addition measured after 45 mins relative to control; method in brief: as §1
[10] = target: T3, Peroxisome proliferator-activated receptor gamma (Homo sapiens, UniProt P37231); test: Agonist activity at PPARgamma (unknown origin)
T3 sequence (P37231 whole entry): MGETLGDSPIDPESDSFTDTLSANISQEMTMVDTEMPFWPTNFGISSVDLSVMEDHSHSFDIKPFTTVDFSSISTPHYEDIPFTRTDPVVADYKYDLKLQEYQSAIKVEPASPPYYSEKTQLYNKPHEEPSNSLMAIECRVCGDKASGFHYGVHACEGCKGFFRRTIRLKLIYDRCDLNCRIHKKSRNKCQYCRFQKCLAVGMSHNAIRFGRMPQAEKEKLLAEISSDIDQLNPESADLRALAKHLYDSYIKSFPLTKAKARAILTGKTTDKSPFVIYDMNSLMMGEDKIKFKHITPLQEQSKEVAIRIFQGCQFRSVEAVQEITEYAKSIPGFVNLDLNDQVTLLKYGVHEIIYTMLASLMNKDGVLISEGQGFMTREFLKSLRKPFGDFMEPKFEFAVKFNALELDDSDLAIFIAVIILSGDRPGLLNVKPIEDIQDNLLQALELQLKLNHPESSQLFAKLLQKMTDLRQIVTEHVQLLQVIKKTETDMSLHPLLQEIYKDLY
Method in brief: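 Single agonist-mode profiling at ten concentrations against FXR, PPARα, PPARγ and RXRα, run as an outside screening service.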

[11] = target: T1, Lipoprotein lipase (Bos taurus); test: Induction of bovine LPL stabilization using intralipid as substrate at 3.12 uM preincubated for 10 mins with human recombinant ANGPTL4 followed by substrate addition measured after 45 mins relative to control; method in brief: as §1
[12] = Half life in human hepatocytes at 1 uM; assay type: ADME, cell-based, Hepatocyte; method in brief: as §2
[13] = Fraction unbound in human plasma at 10 uM after 4 hrs by rapid equilibrium dialysis method; assay type: ADME, cell-free
Method in brief: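 Rapid equilibrium dialysis of pooled human plasma from two male and two female non-smoking donors. Compound typically 10 μM final, dialysed against isotonic phosphate buffer pH 7.4 at 37 °C for 4 h with rapid rotation. Proteins precipitated with methanol containing warfarin internal standard, then both compartments analysed by LC-MS/MS.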

In the case of Cc1ccc(NC(=O)c2cc(-n3cc4ccc(C(=O)O)cc4n3)ccc2N2CCCCC2)cc1, the Papp A→B at 10 µM [1] is reported as 23 ×10⁻⁶ cm/s, the efflux ratio at 10 µM [2] is reported as 1.4 and the Activity [3] is reported as 75.6%. It also gave a solubility kinetic at 2 h [4] of less than 2 µM, a remaining at 4 h [5] of 96% and a half-life at 1 µM [6] greater than 1.33 h. For the same compound, the hepatocyte CLint at 1 µM [7] was 12 µL/min/1e6 cells, the EC50 [8] was 6 µM and the Activity [9] was 16%. For the same compound, the EC50 [10] was greater than 100 µM, the Activity [11] was “inactive” and the half-life at 1 µM [12] was greater than 2 h. It also gave a Fu [13] of less than 0.01%.
